This is an account of results in the RNAGym collection of RNA variant scans (doi:10.1126/science.aae0568).

To fix the notation:
B1: tRNA (parent)
chain: GUUCCGUUGGCGUAAUGGUAACGCGUCUCCCUCCUAAGGAGAAGACUGCGGGUUCGAGUCCCGUACGGAACG

This sample holds only a part of the variants without activity.

In this data set the parent is B1. In words: yeast fitness relative to wild type (ratio to wild type); higher = fitter; tRNA-Arg(CCU), competitive growth, 37 C, YPD. A digest of the protocol:
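A pool of Saccharomyces cerevisiae strains, each with a tRNA-Arg(CCU) gene variant at the native genomic locus, was competed in YPD at 37°C for 24 hours across six parallel replicates. The variants had been chemically synthesised at a 3% per-site mutation rate over 69 sites, and gene amplicons before and after competition were read by 100-nucleotide paired-end sequencing. Darwinian fitness relative to wild type rested on changes in genotype frequencies. Genotypes required ≥ 100 starting reads, and estimates < 0.5 were set to 0.5.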
With U16C A21C G41A, the yeast fitness was at most 0.5.

For C24A A40G C49A C61G, the yeast fitness is 0.53.

For C5A G44C, the yeast fitness is 0.8.

As for U2G C4U, the yeast fitness stood at 0.971.

Regarding A21G C24U C33U, the yeast fitness was at most 0.5.

A20U G23A C27U A65G G68C: the yeast fitness was at most 0.5.

Take G9A G25A C61A: the yeast fitness is at most 0.5.

For the variant C30G C34A G52C, the yeast fitness was at most 0.5.

As to C11A A42U G44C U54A C62U A65G, the yeast fitness was at most 0.5.

Consider A14U G44C, for which the yeast fitness turned out to be 0.673.

Turning to G23C C33G A42U C66A, the yeast fitness was determined as 0.643.

In the case of A15G U28G A42U G48A C61U, the yeast fitness was at most 0.5.

C29U C60G C62U: the yeast fitness came to 0.546.

With C5A C22U C29U A42U, the yeast fitness is at most 0.5.

Turning to A14G G50C A69U, the yeast fitness is at most 0.5.

On to G6A C11U A40G, for which the yeast fitness is at most 0.5.

For the variant U26G A42C C61U, the yeast fitness was found to be 0.684.

U16A A43G: the yeast fitness was determined as 1.01.

Take C11G G23A C46A G68U: the yeast fitness was 0.566.

As to U32A A36G, the yeast fitness is 0.814.

Turning to U13A U28C G41A G44A, the yeast fitness is at most 0.5.

For the variant A14C C29A, the yeast fitness is 0.596.

Regarding C4U G38A G58C C66U, the yeast fitness is at most 0.5.

Regarding A20U C30G G63A, the yeast fitness is at most 0.5.

On to A43G U53A, for which the yeast fitness came out at 0.657.

Turning to C5G A14U U16C G18A A21U A42G G68A, the yeast fitness was at most 0.5.

Regarding U28A A70U, the yeast fitness turned out to be 0.738.

G17A U59A: the yeast fitness amounted to 0.759.

Take C33U G51C: the yeast fitness is at most 0.5.

As to C22A C24G A43G, the yeast fitness is at most 0.5.

For U2G A40U C49A G58C G63C, the yeast fitness was at most 0.5.

For the variant U8A C11G G56A, the yeast fitness turned out to be 0.583.

Turning to G9C A14U, the yeast fitness came to 0.509.

For C31U U32A, the yeast fitness amounted to 0.661.

As to A20C A37C A43G, the yeast fitness was found to be 0.57.

Consider G12C C66U, for which the yeast fitness turned out to be 0.743.

For G18A C33U A42G, the yeast fitness came out at 0.54.

On to U8A G23A U32G C60U U64G A69C, for which the yeast fitness is at most 0.5.

Consider U13A C46G U53C C62U A69C, for which the yeast fitness was at most 0.5.

Consider U7A U13A C46G C66U, for which the yeast fitness is at most 0.5.

Consider C11A U35A G52A, for which the yeast fitness is at most 0.5.

As for U19G G25A, the yeast fitness came to 0.958.

Take C11U U13A A20C C22G: the yeast fitness is at most 0.5.

On to C34U U47A C66U, for which the yeast fitness was at most 0.5.

With A15G G41A A69U, the yeast fitness was found to be 0.615.

For the variant G58C U64A, the yeast fitness was found to be 0.81.

Regarding U28A C33U C55G A70U, the yeast fitness is at most 0.5.

Turning to U16C C22G C62U, the yeast fitness was determined as 0.716.

Turning to C5U C33U A65G C66A, the yeast fitness was at most 0.5.

As for C11G G38C G58C U64A, the yeast fitness was at most 0.5.

On to C5A U35C G44A G48C C55G C66G, for which the yeast fitness was at most 0.5.

On to G51A, for which the yeast fitness worked out at 0.917.

Take G6A G12C U16C C31U G52C: the yeast fitness amounted to 0.555.

As for C11U G17C A21U, the yeast fitness came to 0.541.

As for C5G C11G C30U C31U A57G G63A, the yeast fitness was at most 0.5.

For U2G G6A A70G, the yeast fitness amounted to 0.776.

In the case of C5G G25C U47C, the yeast fitness came out at 0.545.

For C5G A14U A43G G67C, the yeast fitness came to 0.56.

Turning to C11G C24G G52C C55G, the yeast fitness was 0.813.

As to A14U C24U C33G A65U C66U A69C, the yeast fitness is at most 0.5.

With C27A A42G, the yeast fitness was 0.791.

Turning to C4U C22G, the yeast fitness turned out to be 0.943.

As to U19C A40C A65U, the yeast fitness turned out to be 0.605.

On to C27U U47C C55U C62G A69U, for which the yeast fitness is at most 0.5.

Regarding A20G A36U A57C, the yeast fitness is at most 0.5.

Turning to G6C A14G, the yeast fitness amounted to 1.

With C30U G50C A70G, the yeast fitness was at most 0.5.

Consider A21U U28G A69C, for which the yeast fitness stood at 0.529.

Regarding A42U A45U C46U C66A, the yeast fitness is at most 0.5.

As for U2C U13C A14G C22G U26A, the yeast fitness was at most 0.5.

C4U A20G A45U C61U C62G A69C: the yeast fitness was 0.602.

Regarding U2C U28C C34U U64A A65U, the yeast fitness stood at 0.735.

Consider G25A U35C A43G C55U, for which the yeast fitness was at most 0.5.

With A40U A69C, the yeast fitness was determined as 0.851.

For the variant U26G G58C, the yeast fitness turned out to be 0.696.

Regarding C27U G58C, the yeast fitness worked out at 1.02.

As for G12C G52C C66U, the yeast fitness was at most 0.5.

In the case of A36G A42C G67C A69C, the yeast fitness was found to be 0.559.

On to G12C, for which the yeast fitness is 0.98.

As to C31A C66U, the yeast fitness was found to be 0.788.

For C46U C55A G56C A65G, the yeast fitness is at most 0.5.

Regarding C5G A43C G48C U64C, the yeast fitness was at most 0.5.

Regarding C5U G10C A14G C46G C62U, the yeast fitness is 0.593.

For U13A A57G, the yeast fitness turned out to be 0.792.

Regarding G12A G18C C27U C55A, the yeast fitness was at most 0.5.

With U13C A40U A57G, the yeast fitness turned out to be 0.688.

Regarding G10A C11A A15C C24A C34A C46G G51A, the yeast fitness is at most 0.5.

For the variant U19C A42G, the yeast fitness stood at 0.774.

With U16C G23C G51C, the yeast fitness is at most 0.5.

As for C27G A37G G63C U64C, the yeast fitness was at most 0.5.

As for A45U C61G A65C, the yeast fitness is at most 0.5.

Regarding U26C C27G C34U A37U A43G A45G A57G, the yeast fitness is at most 0.5.

Turning to C27U C34A G44C C62A, the yeast fitness was found to be 0.539.

Turning to C24G C30A A40C, the yeast fitness amounted to 0.547.

As to U19C G25C G58A, the yeast fitness was 0.625.

For the variant A37C G68U, the yeast fitness stood at 0.761.

In the case of A20U G50A, the yeast fitness was determined as 0.88.

As for C22G U54A, the yeast fitness came to 0.591.

In the case of U54A C66U, the yeast fitness came to 0.729.

Regarding C4G G6A G10C U19A C24G A43G C61G A65U, the yeast fitness amounted to 0.576.

With C5U U59A, the yeast fitness is 0.886.

Consider C49U G58C, for which the yeast fitness is 1.

On to G10C C11A G18C C24U C66U, for which the yeast fitness was 0.529.

U8C U16A U19A C22U: the yeast fitness turned out to be 0.536.

As to C5U C27U A37C, the yeast fitness was at most 0.5.

U26C A69U: the yeast fitness came out at 0.906.

Regarding C4U G25C C30G C55A, the yeast fitness worked out at 0.561.

With G25A U47C U64C A70C, the yeast fitness was found to be 1.06.

On to G10A U16A U32C A65G, for which the yeast fitness was at most 0.5.

For C29G A40C A42C G58A, the yeast fitness was at most 0.5.

Regarding C31A A43C C62U, the yeast fitness came to 0.998.

Consider C11G A14G G48A C55U C66U G68C A69U, for which the yeast fitness is at most 0.5.

A21C C22G A42C U47A U64C: the yeast fitness is at most 0.5.

Turning to C33U C61U, the yeast fitness turned out to be 0.734.

As for C27A C31G A65U A70G, the yeast fitness was at most 0.5.

As for G17C G23C U47G, the yeast fitness is at most 0.5.

For the variant C22U G25A A43G U54A C62U, the yeast fitness was at most 0.5.

With U7C C11U C22A C29G C33U, the yeast fitness was at most 0.5.

Consider A14G G23A, for which the yeast fitness came out at 0.559.

Consider A15C G18A U35C, for which the yeast fitness is at most 0.5.

In the case of U7G A14U U53A, the yeast fitness came to 0.554.

Consider A45C C55U G68C, for which the yeast fitness was 0.626.

With C4G C29G C46U, the yeast fitness is at most 0.5.

For G6A C27G C46U C60A C66G G68C, the yeast fitness was at most 0.5.

Turning to G41A U64C, the yeast fitness stood at 1.07.

Turning to C5G U35A C60A, the yeast fitness is at most 0.5.

For U8A U26C G39C A43G, the yeast fitness is at most 0.5.

On to U8C G44A U53C A70U, for which the yeast fitness is at most 0.5.

With A37U A42G A69C, the yeast fitness was at most 0.5.

As to U8C A40G, the yeast fitness was 0.877.

C11A A21C U26G A69C: the yeast fitness was at most 0.5.

In the case of C33G C34G U35A G44A, the yeast fitness was at most 0.5.

On to C27G C29G G51C, for which the yeast fitness is at most 0.5.

As for U7C U16A C31U A43C, the yeast fitness turned out to be 0.722.

Turning to U3C C11A U19G C24A A40C A45U, the yeast fitness is at most 0.5.

Take U3A C4U C11U G48C: the yeast fitness was 0.532.

In the case of G48A C61U A70C, the yeast fitness was 0.989.

Regarding A15G C27A C31A A57C, the yeast fitness was at most 0.5.

As to U28A C33G A43C C61U A69U, the yeast fitness is at most 0.5.

For the variant U8G C22U U26A G52A, the yeast fitness is at most 0.5.

As to C4G U7G G9A A20G C22A G41A A69C, the yeast fitness was at most 0.5.

For U2A C5A U64C, the yeast fitness worked out at 0.595.

Regarding C11A A45U C55U G68U, the yeast fitness was at most 0.5.

For the variant C5U U13A A70U, the yeast fitness stood at 0.737.

G10A A36G G38C: the yeast fitness is at most 0.5.

For G6C C11U C34G, the yeast fitness was at most 0.5.

C22U G50U: the yeast fitness is 0.669.

Regarding A14U A21U U32G A37G A45G C55A, the yeast fitness is at most 0.5.

C27A C31A G52A U54C G58C A70G: the yeast fitness is at most 0.5.

Turning to U7G G50A, the yeast fitness worked out at 0.858.

Take C11A U26C C29G C31U G52C C55A U59G: the yeast fitness was at most 0.5.

Regarding C4U C11G C34U C55A A65U A70G, the yeast fitness was at most 0.5.

For C11G U54A, the yeast fitness was at most 0.5.

For the variant C5U A42G U47A, the yeast fitness turned out to be 0.619.

Regarding A21U C27A G50C G52C G67C, the yeast fitness was at most 0.5.

A36G G44C: the yeast fitness came to 0.981.

Turning to G6A A20U C27A, the yeast fitness was at most 0.5.

Consider C29U A42U U64C C66U A69U, for which the yeast fitness is at most 0.5.

Take C4U U16A G23A A36G C49G: the yeast fitness is at most 0.5.

In the case of A15G A21G C55G, the yeast fitness was at most 0.5.

In the case of C5A A36C C46G, the yeast fitness worked out at 0.532.

In the case of C5G A14C A37G G52U C62G, the yeast fitness is at most 0.5.

As to U3A C5A G67A, the yeast fitness was 0.548.

As to C4G G23C G67C, the yeast fitness was at most 0.5.

With C31A C34G A45U, the yeast fitness stood at 0.591.

For U8A A15G C27A G56A, the yeast fitness is at most 0.5.

Regarding C5G C55U G67A, the yeast fitness turned out to be 0.598.
